The text below walks through data of ChEMBL document CHEMBL4196122, “Design, Synthesis, and Biological Evaluation of Allosteric Effectors That Enhance CO Release from Carboxyhemoglobin” (ACS Med Chem Lett, 2018).

Data set [1] addresses T1, Hemoglobin HbA (Homo sapiens) (UniProt P69905+P68871). The data set can be described thus: Binding affinity to hemoglobin (unknown origin) assessed as increase in release of carbon monooxide from carboxyhemoglobin by measuring half life of carboxyhemoglobin at 5:1 compound/Hb tetramer ratio incubated for 1 hr measured every 15 mins for 90 mins (reference value: 80 +/- 0.3 min). The class given is protein-complex assay.

The subject of a further data set is Erythrocyte. As to the kind of experiment: (§1) Hemolytic activity against human RBC assessed as increase in fraction of extracellular Hb level at 1 mM after 1 hr. It is filed as ADME, cell-based. Conditions: erythrocyte, 1 h, 1000 µM. An outline of the steps:
(§2)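 Human red blood cells (50 µM Hb) incubated with compound at 1 mM in 0.1 vol % DMSO. Read-out is extracellular Hb as a fraction of total Hb. "-" denotes less than 1% of total Hb released.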

The nature of data set [2]: Aqueous solubility of the compound in DMSO/[…] solution at 2.5 mM. It is filed as physicochemical. Conditions: 2500 µM. An outline of the steps: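 Compound made up at 2.5 mM in DPBS containing 1 vol% DMSO. Scored by visual inspection of the solution: "+" if no aggregates or crystals are seen, "-" if aggregates or crystals appear.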
Data set [3] has as its target T1, Hemoglobin HbA (Homo sapiens). As to the kind of experiment: Binding affinity to hemoglobin (unknown origin) assessed as partial oxygen pressure at which 50% of Hb is oxygenated (reference value: 17 +/- 0.3 mmHg). It is filed as protein-complex assay.
For data set [4] the target is unchanged. The data set can be described thus: Binding affinity to hemoglobin (unknown origin) assessed as increase in release of carbon monooxide from carboxyhemoglobin by measuring half life of carboxyhemoglobin at 20:1 compound/Hb tetramer ratio incubated for 1 hr measured every 15 mins for 90 mins (reference value: 80 +/- 0.3 min). The class given is protein-complex assay.

Data set [5] is described as follows: Hemolytic activity against human RBC assessed as fraction of extracellular Hb level at 1 mM after 1 hr relative to total Hb level. It is filed as ADME, cell-based, Erythrocyte. The note with it: red blood cells (erythrocytes), read-out: Activity. An outline of the steps:
as §2

The nature of data set [6]: as §1. The class given is ADME, cell-based, Erythrocyte. The note with it: red blood cells (erythrocytes), read-out: Activity. In short, it runs like this: as §2

A value given as a limit tells only on which side of the number the result lay.

T1 sequence (P68871 2-147 partner limits assumed): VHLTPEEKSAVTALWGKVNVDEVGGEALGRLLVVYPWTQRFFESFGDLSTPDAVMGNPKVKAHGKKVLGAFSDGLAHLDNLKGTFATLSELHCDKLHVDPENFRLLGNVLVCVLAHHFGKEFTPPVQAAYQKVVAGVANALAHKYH
T1 sequence (P69905 2-142 limits assumed): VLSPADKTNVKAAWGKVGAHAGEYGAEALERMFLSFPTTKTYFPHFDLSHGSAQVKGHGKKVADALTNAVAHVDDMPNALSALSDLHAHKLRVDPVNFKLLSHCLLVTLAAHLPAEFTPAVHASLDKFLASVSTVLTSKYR

Turning to `Cc1cc(C)cc(C(=O)N(C)[C@H](Cc2ccc(-c3ccccc3)cc2)C(=O)N[C@@H](Cc2c[nH]c3ccccc23)C(=O)O)c1`, the T1/2 in data set [1] came to 1.15 h. Besides, the Activity entry in the data set on Erythrocyte is “Toxic”; in data set [3], 19 mmHg. Also, in data set [2], the solubility entry is given as “Insoluble”.

Turning to `Cc1cc(C)cc(C(=O)N[C@H](Cc2ccccc2)C(=O)N[C@@H](Cc2c[nH]c3ccccc23)C(=O)O)c1`, the T1/2 in data set [4] was 1.05 h. Moreover, the hemolysis at 1 h, 1000 µM in data set [5] is below 1%. Moreover, the solubility entry in data set [2] was “Insoluble”.

For `Cc1cc(C)cc(C(=O)N[C@H](Cc2ccc(-c3c(C)noc3C)cc2)C(=O)N[C@@H](Cc2c[nH]c3ccccc23)C(=O)O)c1`, the T1/2 is 0.95 h in data set [4] and 1.2 h in data set [1]. In addition, the hemolysis at 1 h, 1000 µM in data set [5] was below 1%. For the same molecule, in data set [2], the solubility entry was “Insoluble”.

In the case of `Cc1cc(C)cc(C(=O)N[C@H](Cc2ccc(-c3c(C(=O)O)noc3C)cc2)C(=O)N[C@@H](Cc2c[nH]c3ccccc23)C(=O)O)c1`, the values for the T1/2 in data set [4] and in data set [1] were 1.18 h and 1.3 h, respectively. The hemolysis at 1 h, 1000 µM in data set [5] is below 1%. Further, the solubility result in data set [2] is reported as “Soluble”.

Regarding `Cc1cc(C)cc(C(=O)N[C@H](Cc2ccc(-c3c(CO)noc3C)cc2)C(=O)N[C@@H](Cc2c[nH]c3ccccc23)C(=O)O)c1`, the T1/2 in data set [4] stood at 1.08 h; in data set [1] it was 1.17 h. Also, the hemolysis at 1 h, 1000 µM in data set [5] is below 1%. Further, the solubility entry in data set [2] was “Soluble”.

Regarding `Cc1cc(C)cc(C(=O)N[C@H](Cc2ccc(-c3ccc(CN(C)C)o3)cc2)C(=O)N[C@@H](Cc2c[nH]c3ccccc23)C(=O)O)c1`, the T1/2 in data set [4] amounted to 1.12 h; in data set [1] it was 1.2 h. For the same molecule, in data set [5], the hemolysis at 1 h, 1000 µM was below 1%. Also, the solubility result in data set [2] is reported as “Insoluble”.

As to `Cc1cc(C)cc(C(=O)N[C@H](Cc2ccc(-c3ccccc3)cc2)C(=O)N[C@@H](Cc2c[nH]c3ccccc23)C(=O)O)c1`, the T1/2 in data set [4] is 1.07 h; in data set [1], 1.15 h. The hemolysis at 1 h, 1000 µM in data set [5] is below 1%. Further, in data set [2], the solubility result was “Insoluble”.

With `Cc1cc(C)cc(C(=O)N(C)[C@H](Cc2ccccc2)C(=O)N[C@@H](Cc2c[nH]c3ccccc23)C(=O)O)c1`, the T1/2 in data set [4] was 1.08 h; in data set [1], 1.23 h. Besides, the hemolysis at 1 h, 1000 µM in data set [5] is below 1%. For the same molecule, the solubility result in data set [2] was “Insoluble”.

Consider `Cc1cc(C)cc(C(=O)N[C@H](Cc2ccc(-c3ccco3)cc2)C(=O)N[C@@H](Cc2c[nH]c3ccccc23)C(=O)O)c1`, for which the T1/2 was determined as 1 h in data set [4] and 1.18 h in data set [1]. In addition, in data set [6], the hemolysis at 1 h, 1000 µM fell in the range of 1 to 2%. Moreover, the solubility result in data set [2] was “Insoluble”.

As for `Cc1cc(C)cc(C(=O)N[C@H](Cc2ccc(-c3cncnc3)cc2)C(=O)N[C@@H](Cc2c[nH]c3ccccc23)C(=O)O)c1`, the figures for the T1/2 in data set [4] and in data set [1] were 1.28 h and 1.33 h, respectively. Also, the hemolysis at 1 h, 1000 µM in data set [5] was below 1%. The solubility result in data set [2] is on record as “Soluble”.

As for `Cc1cc(C)cc(C(=O)N[C@H](Cc2ccc(-c3cnn(C)c3)cc2)C(=O)N[C@@H](Cc2c[nH]c3ccccc23)C(=O)O)c1`, the T1/2 in data set [4] is 1.15 h; in data set [1], 1.23 h. Further, in data set [5], the hemolysis at 1 h, 1000 µM was below 1%. Moreover, the solubility result in data set [2] was “Soluble”.
